Sampled rows, rich in hits. Any-hit rate of the full collection: about 0.6%.
Rtt109 Vps75: inhibitors of C. albicans Rtt109/Vps75 HAT, primary screen, biochemical, ThioGlo CoA-SH fluorescence, plate reader. Histone acetyltransferase RTT109 (Candida albicans (strain SC5314 / ATCC MYA-2876)), …. purified Rtt109/Vps75, 4 h. inhibition, % at 34.9 µM. 330,000 tested, 0.16% active. AID 540336, 2011;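 active = inhibition of at least 50% in every replicate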
Target sequence (Q5AAJ8 whole entry, looked up): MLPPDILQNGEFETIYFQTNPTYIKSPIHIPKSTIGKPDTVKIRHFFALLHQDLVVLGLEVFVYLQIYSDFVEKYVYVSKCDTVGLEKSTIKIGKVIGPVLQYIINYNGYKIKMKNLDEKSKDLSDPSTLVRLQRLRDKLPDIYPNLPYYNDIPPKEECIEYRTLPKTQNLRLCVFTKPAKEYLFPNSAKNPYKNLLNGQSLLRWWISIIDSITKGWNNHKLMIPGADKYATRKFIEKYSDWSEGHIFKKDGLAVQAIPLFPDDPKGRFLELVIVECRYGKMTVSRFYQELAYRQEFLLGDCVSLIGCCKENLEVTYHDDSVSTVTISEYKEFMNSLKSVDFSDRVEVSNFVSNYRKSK
Tn6 DDE FP: inhibitors of Tn6 peptide binding to fibrin DD(E), primary screen, biochemical, fluorescence polarization, human fibrin, Tn6 probe; 370,000 tested, 0.21% active; inhibition, % at 8.3 µM; AID 720509, 2013; Fibrinogen beta chain (Homo sapiens), P02675; Fibrin DD(E) TRITC-Tn6 fluorescence polarization displacement;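 active = inhibition above a per-campaign cutoff: mean of compounds within control limits plus 3 SD, cut at about 15% in these data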;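 also: 0% = median of all compound wells on the plate and 100% = blocking peptide control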
C-LANA FP: inhibitors of KSHV C-LANA binding to DNA, primary screen, biochemical, fluorescence polarization, FAM-LBS DNA, MBP-C-LANA, single point. 340,000 tested, 0.078% active. AID 504423, 2011. Kaposi's sarcoma herpesvirus LANA C-terminal domain (residues 932-1162) DNA binding. inhibition, % at 9 µM;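 active = highest replicate inhibition at or above 60% at 9 µM, even if other replicates fall short; inactive = all replicates below 60% inhibition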;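 also: 0% = neutral control wells and 100% = 4 µM acridine orange control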
Keap1 Nrf2 FP: Keap1-Nrf2 protein-protein interaction inhibitors, primary screen, biochemical, fluorescence polarization, single point | Kelch-like ECH-associated protein 1 (Homo sapiens), Q14145 | Keap1 Kelch-Nrf2 peptide fluorescence polarization, 1536-well | inhibition, % at 9.4 µM | 340,000 tested, 0.15% active | AID 504523, 2011; in the data active = inhibition above about 12%;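 also: human Keap1 Kelch domain with fluorescein labeled Nrf2 9mer peptide probe; 0% = neutral control wells and 100% = peptide positive control; higher means more block of Keap1 binding to Nrf2 peptide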
DDE Tn7 FP inh: inhibitors of Tn7 peptide binding to fibrin DD(E), primary screen, biochemical, fluorescence polarization, human fibrin, Tn7 probe; FP displacement of FITC-Tn7 peptide from fibrin DD(E); 0% = median of compound wells per plate; 370,000 tested, 0.13% active; Fibrinogen beta chain (Homo sapiens), P02675; inhibition, % at 8.3 µM;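 active = inhibition above the mean of compounds falling within the control limits plus 3 SD of them, cut at about 14% in these data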;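 also: 0% = plate median of compound wells and 100% = 10 µM Aha-Tn7 peptide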
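assay system = human clot-derived fibrin DD(E) complex | quantity = Fibrin-DD(E) at 2 µM final | timing = 10 min preincubation, 3 h with tracer, room temperature | signal = fluorescence polarization | measure = percent inhibition | benchmarks = high control wells with 10 µM unlabelled Aha-Tn7 peptide (full inhibition) | replicates = singlicate testing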
Tn7 DDE conf: inhibitors of Tn7 peptide binding to fibrin DD(E), confirmation, biochemical, fluorescence polarization, human fibrin, Tn7 probe | shares compounds with DDE Tn7 FP inh | FP displacement of TRITC-Tn7 peptide from DD(E); 0% set at plate's compound-well median | inhibition, % at 8.3 µM | 460 tested, 5% active;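 active = inhibition above the campaign cutoff, the mean of compounds within control limits plus 3 SD, cut at about 14% in these data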;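 also: 100% = median FP of high control wells holding Aha-Tn7 inhibitor peptide; displacers lower polarization since freed probe rises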
DDE Tn7 FP ctr: counter-screen hit for Tn7 peptide-fibrin DD(E) binding disruption | 460 tested, 3% active | TRITC-Tn7 probe displacement, fluorescence polarization | shares compounds with DDE Tn7 FP inh | inhibition, % at 8.3 µM;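 active = inhibition above the cutoff, the mean of compounds lying between the control bounds plus 3 SD of those compounds, cut at about 17% in these data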;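 also: 0% = median of compound sample wells and 100% = excess unlabeled Aha-Tn7 peptide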
An asterisk follows results filed as active; . = no result shown.

SMILES | Rtt109 Vps75 | Tn6 DDE FP | C-LANA FP | Keap1 Nrf2 FP | DDE Tn7 FP inh | Tn7 DDE conf | DDE Tn7 FP ctr
CC(=O)c1cccc(NC(=O)c2ccc(-n3cncn3)c3ccoc23)c1 | . | 6 | . | . | 0 | . | .
Cc1ccc(/C=N/N2C(=O)C3C(C2=O)C2C=CC3C23CC3)o1 (stereo unspecified) | 6 | -2 | 1 | -3 | 14* | 4 | 4
CCn1c(=S)[nH]c2cc(Cl)ccc21 | -1 | -1 | -1 | -3 | 1 | . | .
Cc1ccc(-c2cc(C(=O)NN=Cc3ccc(F)cc3)[nH]n2)cc1C | . | -12 | . | . | 1 | . | .
O=C(N/N=C/c1sc(=O)[nH]c1-[n+]1ccc2ccccc2c1)c1ccccc1[O-] | -7 | -5 | 5 | 2 | 20* | 4 | 2
CC1CCCC(C)N1C(=O)COC(=O)Cc1c[nH]c2ccccc12 (stereo unspecified) | -3 | 2 | -1 | 0 | 1 | . | .
COC(=O)[C@]12C[C@H](CC(=O)NCC34CC5CC(CC(C5)C3)C4)C(=O)N(Cc3cccc4ccccc34)C1=C[C@H](C(C)(C)C)O[C@@H]2C | . | 7 | . | . | 8 | . | .
O=C(NCCC(=O)N1CCN(c2ccccn2)CC1)c1ccc([N+](=O)[O-])cc1 | -9 | 1 | 0 | 1 | 15* | -4 | -17
Cc1cn(-c2cc(NC(=O)c3ccc(C)c(Nc4nccc(-c5cccnc5)n4)c3)cc(C(F)(F)F)c2)cn1 | . | 6 | . | . | 1 | . | .
CCc1ccccc1NC(=S)NC1CC2CCC(C1)N2Cc1ccc(F)cc1 (stereo unspecified) | 1 | -11 | -1 | -9 | 14* | -3 | -11
C=CCN1[C@@H](CC(C)C)COc2cccc(N3CCSCC3)c2S1(=O)=O | . | 13 | . | . | 5 | . | .
CCOC(=O)Cn1c(-c2ccccc2)cc(SC)c(C#N)c1=O | 1 | -3 | 1 | 3 | 14* | 3 | -3
NS(=O)(=O)c1ccc(CNC(=O)Cc2ccccc2[N+](=O)[O-])cc1 | 0 | 2 | 0 | -1 | 15* | 0 | 2
C=CCOc1ccc(/C=C/C(=O)OCC(=O)NCCCc2ccccc2)cc1 | -3 | -7 | 1 | -1 | 14* | 1 | 0
COc1cc2c(cc1NC(=O)CSc1nnc(-c3cccc(Cl)c3)n1-c1ccccc1)oc1ccccc12 | . | 3 | . | . | 0 | . | .
O=[N+]([O-])c1ccccc1/C=C/C=Nn1c(-c2ccc(F)cc2)n[nH]c1=S | . | 0 | . | . | -10 | . | .
CCOc1ccc(CCNC(=O)CN2C(=O)NC3(CCCCC3C)C2=O)cc1OCC (stereo unspecified) | -4 | -1 | -1 | 1 | 4 | . | .
CC(C)n1c(O)c(N=NC(=O)CNC(=O)Cc2ccc(Cl)cc2)c2ccccc21 | 8 | 0 | 0 | -2 | 5 | . | .
COc1ccc2c(c1)CO[C@H]([C@H](O)COC(C)=O)[C@H]2/C=C/c1ccccc1 | . | -5 | . | . | 15* | 10 | 5
CC1(C)CC(=O)C2=C(C1)N(Cc1ccco1)C(=O)C2(NC(=O)C1CCCCC1)C(F)(F)F (stereo unspecified) | 15 | -2 | -1 | -7 | 14* | 2 | 5
C=CCN1C(=O)[C@@H](CC(=O)N2CCSCC2)[C@]2(C(=O)OCC)CCCCC/C=C/12 | . | 9 | . | . | -5 | . | .
CC(=O)Nc1ccc(-c2csc(NCCc3ccccc3)n2)cc1 | 5 | 6 | 2 | -1 | 17* | 12 | 9
COCCNC(=O)c1[nH]c(C(F)(F)F)nc1-c1ccccc1 | . | 2 | . | . | 15* | 8 | 2
CC1=NC(C(F)(F)F)(C(F)(F)F)C2=C(CC(C)(C)CC2=O)N1Cc1ccco1 | 9 | -8 | 1 | -1 | 14* | 6 | 3

Screening data: PubChem, several laboratories
